{"source": "paper PMC3428514", "about": "(Molecular cell, 2012)", "key": {"caspase-8": {"target": "caspase-8 (Homo sapiens, UniProt Q14790)", "sequence (Q14790 217-479, species assumed)": "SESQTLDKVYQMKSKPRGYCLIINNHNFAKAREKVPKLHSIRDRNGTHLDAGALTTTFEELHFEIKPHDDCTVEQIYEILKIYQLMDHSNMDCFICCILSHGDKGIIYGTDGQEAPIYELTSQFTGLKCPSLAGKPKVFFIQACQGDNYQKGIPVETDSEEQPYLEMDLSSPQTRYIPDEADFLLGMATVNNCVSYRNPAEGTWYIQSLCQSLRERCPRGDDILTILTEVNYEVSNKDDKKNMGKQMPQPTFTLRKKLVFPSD", "test": "caspase-8 dimerization by Superdex 200 gel filtration", "type": "biochemical", "conditions": "10 μM, 15 minutes at 30°C", "outline": "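Recombinant caspase-8 (100 nM) incubated 15 min at 30°C with test compound at 10 μM, DMSO, or 10 μM Ac-VAD-CHO, then run on Superdex 200 gel filtration. Collected fractions analysed by SDS-PAGE with Coomassie Blue staining, and caspase activity measured in each fraction.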"}, "Cdc25B": {"system": "Cdc25B", "conditions": "read-out: IC50, Cdc25B; ref Vogt et al., 2003; cited from earlier work"}, "X-IAP": {"system": "X-IAP", "conditions": "read-out: IC50, X-IAP; ref Glover et al., 2003; cited from earlier work"}}, "note": "pIC50: −log10 of the molar value. Peptide text beside a SMILES is read from it."}
{"smiles": "CC(=O)N[C@H](C(=O)N[C@@H](C)C(=O)N[C@H](C=O)CC(=O)O)C(C)C", "note": "[Ac-VAD-CHO] (Ac-Val-Ala-Asp-aldehyde)", "values": [{"measurement": "effect on caspase-8 dimerization", "setting": "caspase-8", "result": "shift to the dimeric species"}]}
{"smiles": "CSC(=S)NN=C(c1ccccn1)c1ccccn1.[Cu][Br]", "note": "[Comp-C]", "values": [{"measurement": "pIC50", "setting": "Cdc25B", "result": "< 5.00"}, {"measurement": "pIC50", "setting": "X-IAP", "result": "< 5.00"}]}
